Experimental data taken from ChEMBL document CHEMBL4513216, “Probing the Open Global Health Chemical Diversity Library for Multistage-Active Starting Points for Next-Generation Antimalarials” (ACS Infect Dis, 2020).

Assay: Toxicity liver stage against HepG2, at 10uM
Assay type: cell-based
Set-up: test concentration 10 uM, cell line HepG2-A16-CD81EGFP
Conditions: human, HepG2-A16-CD81EGFP cells; read-out: INHIBITION
In short: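 Uninfected HepG2-A16-CD81EGFP cells, 3 × 10^3 per well, 1536-well, plated on prespotted compound at 10 μM final, parasite-free screening media added to match infected plates; puromycin 10 μM positive, DMSO 0.5% negative; run in parallel with 48 h PbLuc assay at 37 °C, 5% CO2; viability by CellTiter-Glo luminescence, normalized to controls.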

| SMILES | cytotoxicity at 10 µM [%] |
| --- | --- |
| COC(=O)c1cccc(S(=O)(=O)Nc2ccc(Cl)c(C(N)=O)c2)c1 | 7.31 |
| CCc1csc(CCNC(=O)C2CC(=O)N(C(C)C)C2)n1 (stereo unspecified) | -11.9 |
| COCC(NC(=O)c1cc(NC(C)=O)ccc1Cl)c1ccnn1C (stereo unspecified) | -2.22 |
| O=C1C[C@@H]2[C@H](CCN2Cc2ccco2)N1c1ccsc1 | 8.55 |
| Cc1[nH]n(C)c2nc(=O)cc(C(F)(F)C(F)(F)F)c1-2 | -2.22 |
| CN1C[C@@H](NC(=O)C(C)(C)C)C[C@H]1C(=O)NCc1ncc[nH]1 | 0.452 |
| Cc1ccc(CN2CC(O)CN(C(=O)C3CC3)CC2=O)cc1 (stereo unspecified) | -2.12 |
| CC(NC(=O)NCCCN1CCc2ccccc2C1)c1nncn1C (stereo unspecified) | -2.6 |
| Cc1nc(-c2ccc(NCCc3ccc(O)cc3)nc2)[nH]c(=O)c1C | 20.5 |
| O[C@@]1(CNCCCOc2cccnc2)CCCN2CCCC[C@@H]21 | 3.42 |
| CCC(=O)N1CCCC1c1csc(Nc2cnccn2)n1 (stereo unspecified) | -2.8 |
| Cn1nccc1C1CCN(CC(=O)NCC2CC2)CC1 | -9.38 |
| Cc1ccc(S(N)(=O)=O)cc1C(=O)NC1CCCN(C)C1 (stereo unspecified) | -1.96 |
| CC(NC(=O)N1CCCC1)c1ccc(S(N)(=O)=O)cc1 (stereo unspecified) | -8.2 |
| O=C(c1coc(-c2ccccc2)n1)N1CCS(=O)(=O)CC1 | 11.4 |
| Cc1nc(N2CCC3(CCCN(CC4CC4)C3=O)C2)c2sccc2n1 (stereo unspecified) | 42 |
| CN(Cc1cccc(OC(F)(F)F)c1)C(=O)c1cnsn1 | 0.963 |
| Cc1oncc1C(=O)NCc1cc(=O)n2c(n1)CN(C(C)C)CCC2 | 2.45 |
| CCN1CCCC1CNC(=O)CCc1cccs1 (stereo unspecified) | -9.09 |
| Cc1nnc2n1CCN(C(=O)c1cnc(C3CC3)s1)C2 | -5.19 |
| Cc1ccc2c(ccn2CCC(=O)NC[C@@H]2CCCN3CCCC[C@H]23)c1 | 2.29 |
| c1cnc(NCc2cncc3c2CCN(Cc2ccsc2)C3)nc1 | -74.4 |
| CCCc1noc(CN2CCC(C(=O)Nc3cnn(CC)c3)CC2)n1 | -0.988 |

| SMILES | cytotoxicity at 10 µM [%] |
| --- | --- |
| CN(Cc1coc(-c2ccccc2)n1)CC1CCCN1c1cccnn1 (stereo unspecified) | -10.4 |
| COc1cc(C(=O)Nc2nc(C)no2)ccc1C | -8.39 |
| O=C(Cc1cccs1)NCc1ccnc(C2CCCOC2)n1 (stereo unspecified) | 1.2 |
| CS(=O)(=O)N1CC2(CCCN2Cc2ccc(Cl)cc2)Cc2ccccc21 (stereo unspecified) | 17 |
| CCCN1CCC(NC(=O)c2csc(C)c2C)CC1 | -137 |
| CC(=O)N1CCC(c2nccnc2-c2ccc(F)cc2)CC1 | -2.22 |
| CCN(CC)C(=O)CCc1nc(-c2cnn3c(C)cc(C)nc23)no1 | -11.5 |
| Cc1cc(CN2C[C@@H]3COC[C@]3(CNC(=O)c3ccno3)C2)no1 | 1.18 |
| CN(Cc1cn2c(n1)CN(c1ncc(F)cn1)CC2)Cc1ccco1 | 3.96 |
| c1ccc(Cc2nc(CNC3CCOC4(CCOCC4)C3)no2)cc1 (stereo unspecified) | -10.6 |
| CCCNCc1cn(C)nc1-c1cccnc1 | 6.36 |
| O=C(O)CNC(=O)Cc1csc(-c2cccc(Cl)c2)n1 | 4.32 |
| Cc1cc(CNc2ccc3nc(C)sc3c2)no1 | -5.2 |
| CN(C)CC(=O)N1CCC2(CC(=O)N(c3cccc(C#N)c3)C2)C1 (stereo unspecified) | 3.37 |
| O=C(CSc1ccc2c(c1)OCCO2)NS(=O)(=O)c1ccccc1 | -2.56 |
| COc1cc(C(=O)NC(C)c2cccs2)cc2c1OCCO2 (stereo unspecified) | -18.2 |
| CCOc1ncc(NC(=O)c2ccco2)c(OCC)n1 | -1.76 |
| Cc1nc(O)cc(C2CCCN(C(=O)COCc3ccccc3)C2)n1 (stereo unspecified) | -11 |
| OC1(CNCc2csc(-c3ncccn3)n2)CCCNC1 (stereo unspecified) | -10.7 |
| O=C(Nc1cnn(CC(F)F)c1)c1cccc(-n2cnnn2)c1 | 6.01 |
| O=C(NCc1cccnc1-n1cncn1)c1ccc2c(c1)CCO2 | -14.2 |
| CC(Cn1ccnc1)NC(=O)N(C)Cc1ccc2c(c1)OCO2 (stereo unspecified) | -16.1 |
| CC(C)(C)Nc1c(C2CCN(C(=O)C(C)(C)C)CC2)nc2ccccn12 | 6.53 |

| SMILES | cytotoxicity at 10 µM [%] |
| --- | --- |
| CC(C)c1noc(CCC(=O)NC(C)c2nnc3n2CCCCC3)n1 (stereo unspecified) | -4.35 |
| COCCN(Cc1ccoc1)C(=O)c1c(F)cccc1F | 10.6 |
| CN(C)c1ccc(NC(=O)C2CN(Cc3ccccc3)CCO2)cn1 (stereo unspecified) | 4.46 |
| Cn1cc(-c2nc(CN3CCOC(Cn4cncn4)C3)cs2)cn1 (stereo unspecified) | -1.41 |
| CSc1ccc(CN(CCO)C(=O)CCc2cccc(F)c2)cc1 | 2.93 |
| CC(C)(C)CCNC(=O)c1ccc(Cl)c(NS(C)(=O)=O)c1 | -3.85 |
| CC(C)N1C[C@@H]2CN(C(=O)NCc3ccccc3)CCC[C@]2(C(=O)O)C1 | 9.37 |
| COc1ccccc1OCc1cc(C(=O)N2CCN(C(C)=O)CC2)n[nH]1 | -2.59 |
| Cc1cc(NS(=O)(=O)c2c[nH]c3ncccc23)no1 | -1.69 |
| CCOc1ccnc(NCc2nc(C)cc(=O)[nH]2)n1 | -8.42 |
| CCOCC(O)CN1CCN(C(=O)c2ccc(N(C)C)nn2)CC1 (stereo unspecified) | -13.1 |
| COc1ccc(C)cc1NC(=O)C1CSc2ncc(C)c(=O)n2C1 (stereo unspecified) | -1.99 |
| Cc1nc2ccccc2nc1CN1CCCCC1Cn1cncn1 (stereo unspecified) | -7.36 |
| Cc1nccn1CCN(C)C(=O)C1CCN(C(=O)C2CCCC2)CC1 | -4.06 |
| CCC(C)(NCC(=O)NC(C)C)c1nccs1 (stereo unspecified) | 3.26 |
| CC(NC(=O)OC(C)(C)C)c1nnc(S(=O)(=O)Cc2ccc(Cl)cc2)o1 (stereo unspecified) | -8.92 |
| COC(=O)CNC(=O)CSCc1nc(O)c2cc(C)sc2n1 | 1.45 |
| CCOc1ccc(NC(=O)NCc2cccnc2OCC)cc1 | -8.67 |
| Oc1ccccc1CN1CCC(n2cc(-c3ccc(F)cc3)nn2)CC1 | -2.68 |
| COc1cccc(N2CCN(Cc3ncc[nH]3)CC2=O)c1 | -5.73 |
| Cc1cccc(N2CCN(C(=O)CN3CCN(CCO)CC3)CC2)c1 | -15.5 |
| COCCN(C)C(C(=O)O)c1ccc(F)c(Cl)c1 (stereo unspecified) | 12.2 |
| Cc1nc(CNCC2CCCN2c2cccnn2)cs1 (stereo unspecified) | -6.26 |

| SMILES | cytotoxicity at 10 µM [%] |
| --- | --- |
| CC(C)N1CCCc2sc(C(=O)NC3CC3)nc21 | -143 |
| N#Cc1cc(NC(=O)C2CC=CC2)ccc1N1CCC(O)CC1 | -9.29 |
| c1cc(-c2n[nH]cc2-c2ccnc(N3CCCCCC3)n2)ccn1 | -0.252 |
| CCNC(=O)[C@@H]1C[C@@H](N)CN1Cc1ccc(Sc2ccc(C)cc2)o1 | -53.4 |
| CCO[C@@H]1CC[C@H]2[C@H]1OCCN2Cc1ccc(F)cc1 | 10.3 |
| COCCn1ccnc1C1CCN(C(=O)C(O)c2ccc(F)cc2)CC1 (stereo unspecified) | 1.73 |
| CC(C)(C)c1noc(CCC(=O)NCC2CCS(=O)(=O)C2)n1 (stereo unspecified) | -18.1 |
| Cc1cccc(CS(=O)(=O)CC(=O)NCCCOC(C)C)c1 | -5.15 |
| O=C(NCCN1C(=O)CCC1=O)c1nc2ccccc2c(=O)[nH]1 | -8.99 |
| Cc1cc(C)n(C2CN(CC(=O)N(C)Cc3ccc(C)o3)C2)n1 | -6.24 |
| CCC1CCCN(Cc2nc(N)c3ccccc3n2)C1 (stereo unspecified) | -11.2 |
| Cc1cc(NC(=O)NCc2ccncc2)ccc1OC(C)C | -8.36 |
| Cc1c(C(=O)N2CC(C)(C)C2(C)C)nnn1-c1cccc2cnccc12 | 9.68 |
| Cc1ccc(C(C(=O)O)N2CCCN(Cc3ccccn3)CC2)c(F)c1 (stereo unspecified) | -1.62 |
| CN1CCCCC1CCC(=O)NCCCn1ncc2ccccc21 (stereo unspecified) | -13.3 |
| O=C1CC(c2ccncc2)C2(CCN(C(=O)c3ccnnc3)CC2)N1 (stereo unspecified) | -80.4 |
| O=C1Nc2ccccc2CC12CCN(CCO)C2 (stereo unspecified) | 6.62 |
| COc1ccc2c(c1)OCC(Cc1ccc(N(C)C)nc1)C2 (stereo unspecified) | 2.77 |
| COC(=O)c1cc(OCC2CCC2)cc(C(=O)NCC(C)(C)O)c1 | 4.01 |
| O=C(NCCNc1ccc(C(F)(F)F)cn1)c1cc(Cl)ccc1F | -8.27 |
| COc1ccc(-n2cc3[nH]c(=O)[nH]n3c2=O)cc1 | -0.106 |
| Cn1c(CN2CCCCCC2)cc(=O)c(O)c1CN1CCCC1 | 13.9 |
| O=C(CCn1cncn1)N1CC[C@@H](c2ccc3ccccc3c2)[C@H](O)C1 | -5.16 |

| SMILES | cytotoxicity at 10 µM [%] |
| --- | --- |
| Cc1cc(C)c(C#N)c(N2CCC(Cc3ccccc3)CC2)n1 | -11.8 |
| Cc1ccc2nc(-c3cnc(N)nc3)cc(C(=O)N(C)C)c2c1 | 14 |
| Cc1cc(CN(C)Cc2cc3c(cc2OC(F)F)OCO3)on1 | 0.658 |
| C/N=C1/c2cc3cc(OC)ccc3n2CCN1C | 3.34 |
| CC(Oc1cccc(Cl)c1)C(=O)Nc1cnn(CCN(C)C)c1 (stereo unspecified) | -12.5 |
| N#Cc1cccnc1NCc1ccc(S(=O)(=O)NCC2CCCO2)cc1 (stereo unspecified) | 5.98 |
| c1cnc(N2CCOCC3(CCCN(CC4CC4)C3)C2)cn1 (stereo unspecified) | -15.8 |
| CSC1(CNC(=O)N(C)Cc2ccc(Cl)s2)CCOCC1 | 8.08 |
| Cc1ccc(C#N)c(N2CCC3(CCCN(C4CCOCC4)C3=O)C2)n1 (stereo unspecified) | -125 |
| CC(C)N1CCO[C@H]2CN(C(=O)Cc3cccs3)C[C@H]21 | 7.07 |
| CCCOC(=O)c1ccc(-c2ccc(/C=C3\C(=O)NC(=N)N3C)o2)cc1 | 2.91 |
| CC(=O)N[C@@H]1CN(Cc2ccc(F)cc2F)C[C@H]1c1ccc(C)o1 | 6.39 |
| COc1ccc(CCNC2CCCN(c3ccc(C)nn3)C2)cc1 (stereo unspecified) | -3.65 |
| COCCO[C@H]1CCN(C(=O)c2cnoc2C)[C@H]1Cc1cnn(C)c1 | -69.6 |
| Cc1ccc(C(=O)N2CCN(CCC(C)(C)C)CC2)c(=O)[nH]1 | -6.95 |
| Cc1n[nH]c2c1C(c1ccc(O)cc1)SCC(=O)N2 (stereo unspecified) | 10.6 |
| CC(C)(C)c1ccn(C2(C(=O)O)CCN(c3nccc(N)n3)CC2)n1 | -6.69 |
| CS(=O)(=O)NCC1CCCN(C(=O)c2cc3ccccc3o2)C1 (stereo unspecified) | -1.82 |
| CC(=O)N(Cc1ncc(C)o1)C1CCN(Cc2sc(C)nc2C)C1 (stereo unspecified) | -19.8 |
